According to ChEMBL document CHEMBL4627381, “Licochalcone A Selectively Resensitizes ABCG2-Overexpressing Multidrug-Resistant Cancer Cells to Chemotherapeutic Drugs” (J Nat Prod, 2020):
Activity calls are given as the source filed them. The rule behind the calls is not given here.

Legend:
S1 [1] = experiment: Effect on mitoxantrone-induced cytotoxicity against human S1 cells assessed as fold change in mitoxantrone IC50 at 0.5 uM after 72 hrs by MTT assay relative to mitoxantrone IC50; type: functional
In short: (§1)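 Parental S1 colon and H460 lung cancer cells were exposed for 72 h to a mitoxantrone or topotecan concentration series, with or without modulator at 0.5–3.0 μM, and read by MTT. Fold-reversal is IC50 without modulator divided by IC50 with modulator, taken from dose-response curves of three independent experiments.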

[2] = target: T1, Broad substrate specificity ATP-binding cassette transporter ABCG2 (Homo sapiens, UniProt Q9UNQ0); experiment: Reversal of ABCG2 (unknown origin)-mediated multidrug resistance in human H460-MX20 cells assessed as fold change in topotecan IC50 at 3 uM after 72 hrs by MTT assay relative to topotecan IC50; type: cell-based
T1 sequence (Q9UNQ0 whole entry): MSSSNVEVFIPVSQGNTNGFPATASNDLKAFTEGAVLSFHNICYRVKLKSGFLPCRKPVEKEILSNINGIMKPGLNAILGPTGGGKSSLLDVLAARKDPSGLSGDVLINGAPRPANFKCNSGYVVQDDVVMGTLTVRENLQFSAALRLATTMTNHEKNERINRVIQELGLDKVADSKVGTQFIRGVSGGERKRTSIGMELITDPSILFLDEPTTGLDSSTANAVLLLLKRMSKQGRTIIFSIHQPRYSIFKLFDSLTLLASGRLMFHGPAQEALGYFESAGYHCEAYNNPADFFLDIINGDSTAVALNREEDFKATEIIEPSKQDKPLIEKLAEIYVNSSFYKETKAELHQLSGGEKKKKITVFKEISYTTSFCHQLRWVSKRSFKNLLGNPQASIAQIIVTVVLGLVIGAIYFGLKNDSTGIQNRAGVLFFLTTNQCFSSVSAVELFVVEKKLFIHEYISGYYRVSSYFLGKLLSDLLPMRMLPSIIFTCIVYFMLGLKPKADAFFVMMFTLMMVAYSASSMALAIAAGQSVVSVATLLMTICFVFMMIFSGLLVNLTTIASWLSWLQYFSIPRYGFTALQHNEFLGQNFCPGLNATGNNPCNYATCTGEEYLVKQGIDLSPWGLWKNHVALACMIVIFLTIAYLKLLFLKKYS
In short: (§2)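 Cells held drug-free 7 days, seeded at 5000 per well for 24 h, then exposed 72 h to mitoxantrone or topotecan dilutions with DMSO (≤0.5%), LCA 0.5–3.0 μM, or Ko143 1.0 μM. Viability was read by MTT. IC50 came from fitted dose-response curves of three independent experiments. Fold-reversal = IC50 without modulator divided by IC50 with modulator.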

[3] = target: T1, Broad substrate specificity ATP-binding cassette transporter ABCG2; experiment: Reversal of human ABCG2-mediated multidrug resistance in HEK293/R482 cells assessed as potentiation of mitoxantrone-induced cytotoxicity after 72 hrs by CCK8 assay; type: cell-based
In short: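 Cells were seeded at 5000/well for 24 h, then given colchicine, etoposide, mitoxantrone or topotecan ± non-toxic modulator (0.5–3.0 μM) for 72 h, with DMSO up to 0.5%. IC50 came from fitted curves (mean ± SD, three experiments). Fold-reversal = IC50 without modulator ÷ IC50 with modulator.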

[4] = target: T1, Broad substrate specificity ATP-binding cassette transporter ABCG2; experiment: Inhibition of human ABCG2-mediated pheophorbide A efflux in HEK293/R482 cells incubated for 1 hr by FACScan flow cytometry; type: cell-based
In short: (§3)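 Cells held drug-free 7 days. 3 × 10^5 cells were suspended in IMDM with 5% FCS and loaded with pheophorbide A (ex 395/em 670 nm) for 1 h, with or without LCA (20 μM for single-concentration accumulation) or Ko143 3 μM as reference. Read immediately by flow cytometry. Efflux inhibition was run over a concentration range; mean ± SD of three experiments.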

S1 [5] = experiment: Induction of apoptosis in human S1 cells assessed as late apoptotic cells at 10 uM incubated for 48 hrs by annexin V/propidium iodide staining based flow cytometry (reference value: 3.6%); type: functional
In short: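 S1 cells were exposed for 48 h to DMSO, 10 μM compound, 5 μM topotecan, or 5 μM topotecan plus 10 μM compound. They were then stained with 1.25 μg/mL annexin V–FITC and 0.1 mg/mL PI for 15 min at room temperature. 10000 cells per sample were analysed by flow cytometry; three independent experiments.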

HEK293 [6] = experiment: Effect on mitoxantrone-induced cytotoxicity against HEK293 cells assessed as fold change in mitoxantrone IC50 at 1 uM after 72 hrs by CCK8 assay relative to mitoxantrone IC50; type: cell-based; settings: human, hek293, 72 h
In short: (§4)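 Reversal assay in parental pcDNA-HEK293 and transfected HEK293 lines (ABCB1 for colchicine, ABCC1 for etoposide, ABCG2 for mitoxantrone/topotecan). Substrate drug series was given with or without nontoxic modulator (0.5, 1.0, 2.0 or 3.0 μM) for 72 h, with a CCK-8 read-out. Fold-reversal is substrate IC50 without modulator divided by IC50 with modulator. Three independent experiments.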

[7] = target: T1, Broad substrate specificity ATP-binding cassette transporter ABCG2; experiment: Reversal of ABCG2 (unknown origin)-mediated multidrug resistance in human H460-MX20 cells assessed as fold change in mitoxantrone IC50 at 2 uM after 72 hrs by MTT assay relative to mitoxantrone IC50; type: cell-based; in short: as §2
S1-M1-80 = experiment: Potentiation of topotecan-induced apoptosis in human S1-M1-80 cells harboring ABCG2 (unknown origin) assessed as late apoptotic cells at 10 uM incubated for 48 hrs by annexin V/propidium iodide staining based flow cytometry (reference value: 6%); type: functional
HEK293 [8] = experiment: Effect on topotecan-induced cytotoxicity against HEK293 cells assessed as fold change in topotecan IC50 at 3 uM after 72 hrs by CCK8 assay relative to topotecan IC50; type: cell-based; settings: human, hek293, 72 h; in short: as §4
HEK293 [9] = experiment: Effect on topotecan-induced cytotoxicity against HEK293 cells assessed as fold change in topotecan IC50 at 0.5 uM after 72 hrs by CCK8 assay relative to topotecan IC50; type: cell-based; settings: human, hek293, 72 h; in short: as §4
NCI-H460 [10] = experiment: Induction of pheophorbide A accumulation in human H460 cells at 20 uM incubated for 1 hr by FACScan flow cytometry; type: functional, cell-based; in short: as §3
NCI-H460 [11] = experiment: Effect on mitoxantrone-induced cytotoxicity against human H460 cells assessed as fold change in mitoxantrone IC50 at 1 uM after 72 hrs by MTT assay relative to mitoxantrone IC50; type: functional; in short: as §1
[12] = target: T1, Broad substrate specificity ATP-binding cassette transporter ABCG2; experiment: Reversal of ABCG2 (unknown origin)-mediated multidrug resistance in human H460-MX20 cells assessed as fold change in mitoxantrone IC50 at 3 uM after 72 hrs by MTT assay relative to mitoxantrone IC50; type: cell-based; in short: as §2
GES1 = experiment: Cytotoxicity against human GES-1 cells; type: cell-based
[13] = target: T1, Broad substrate specificity ATP-binding cassette transporter ABCG2; experiment: Reversal of ABCG2 (unknown origin)-mediated multidrug resistance in human H460-MX20 cells assessed as fold change in mitoxantrone IC50 at 0.5 uM after 72 hrs by MTT assay relative to mitoxantrone IC50; type: cell-based; in short: as §2
[14] = target: T1, Broad substrate specificity ATP-binding cassette transporter ABCG2; experiment: Modulation of ABCG2 (unknown origin) expressed in High Five insect cell vesicle membrane assessed as stimulation of ATPase activity after 20 mins by colorimetric assay
In short: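 Membrane vesicles from ABCG2-expressing High Five cells were incubated with LCA (0–390 μM) at 37 °C for 20 min in 50 mM MES-Tris pH 6.8 with ouabain, DTT, NaN3, EGTA and KCl, ±0.3 mM vanadate. Liberated Pi was read by molybdate/ascorbate colorimetry at 880 nm. Vi-sensitive activity = activity minus activity with vanadate; mean ± SD of three experiments.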

SMILES: C=CC(C)(C)c1cc(/C=C/C(=O)c2ccc(O)cc2)c(OC)cc1O [LICOAGROCHACONE A]
- fold change (FC) (S1 [1]): 1.1
- fold change (FC) [2]: 10.1
- Activity [3]: Dose-dependent effect
- inhibition (INH) [4]: Dose-dependent effect
- Activity (S1 [5]): 2.7%
- fold change (FC) (HEK293 [6]): 1
- fold change (FC) [7]: 15.5
- Activity (S1-M1-80): 22.5%
- fold change (FC) (HEK293 [8]): 1
- fold change (FC) (HEK293 [9]): 0.9
- Activity (NCI-H460 [10]): inactive
- fold change (FC) (NCI-H460 [11]): 1.1
- fold change (FC) [12]: 16.6
- IC50 (GES1): > 180 µM
- fold change (FC) [13]: 2.6
- EC50 [14]: 14 µM
- Activity ([14]; human, 20 min): Dose-dependent effect
